Values after ≈ are worked out from the molar mass of the structure shown. Values joined by “and” are separate entries in the source; they are usually repeats but may differ in a detail not shown here. Equal values may be shown once. One block for each compound: values may come before it.
How the values were obtained:
P. aeruginosa PAO1 [1] = assay: Checkerboard RIF potentiation in CAMHB and Mg2+-supplemented CAMHB; format: cell-based; settings: RIF alone
How it was run: (§1)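 Checkerboard in CAMHB: the antibiotic or BL/BLI was twofold serially diluted on one axis and the adjuvant on the other. The inoculum was prepared as for MIC (0.5 McFarland, 1:50, about 5 × 10^5 cfu/mL) and plates ran at 37 °C overnight, with turbidity read at 595 nm. Each FIC is combination MIC over single-agent MIC, and FICI is their sum: ≤0.5 synergy, 0.5–4 additive, >4 antagonism. Runs were done at least twice.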

P. aeruginosa PA107092 = assay: Checkerboard assay with BLs; format: cell-based
P. aeruginosa PA108590 [2] = assay: Checkerboard assay with BLs; format: cell-based
P. aeruginosa PA109084 = assay: Checkerboard assay with BLs; format: cell-based
P. aeruginosa PA88949 = assay: Checkerboard assay with BLs; format: cell-based
P. aeruginosa PA86052 [3] = assay: Checkerboard assay with BLs; format: cell-based
P. aeruginosa PAO1 [4] = assay: Antimicrobial susceptibility assay; format: cell-based; settings: Pseudomonas aeruginosa, PAO1, read-out: minimum inhibitory concentration (MIC)
How it was run: (§2)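 Broth microdilution following CLSI guidance. An overnight culture was adjusted in saline to 0.5 McFarland, diluted 1:50 in CAMHB and inoculated at about 5 × 10^5 cfu/mL final. Agents were twofold serially diluted in CAMHB, mixed with equal volumes of inoculum and held at 37 °C overnight. MIC was the lowest concentration without visible turbidity, read at 595 nm. Runs were done at least twice and repeated if outside twofold agreement.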

A. baumannii ATCC 17978 = assay: Antimicrobial susceptibility assay; format: cell-based; settings: Acinetobacter baumannii, ATCC17978, read-out: minimum inhibitory concentration (MIC)
How it was run: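 CLSI broth microdilution. Overnight culture adjusted in saline to 0.5 McFarland, then diluted 1:50 in cation-adjusted Mueller Hinton broth to about 5 × 10^5 cfu/mL final. Test compound twofold serially diluted in the same broth, mixed with an equal volume of inoculum, incubated at 37 °C overnight. MIC is the lowest concentration without visible turbidity (595 nm). Run at least twice; repeated if outside twofold agreement.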

P. aeruginosa PAO1 [5] = settings: cited from earlier work
E. coli ATCC 25922 = assay: Antimicrobial susceptibility assay; format: cell-based; settings: Escherichia coli, ATCC25922, read-out: minimum inhibitory concentration (MIC)
How it was run: as §2

P. aeruginosa PA86052 [6] = assay: Potentiation of BL/BLI; format: cell-based
How it was run: as §1

P. aeruginosa PA108590 [7] = assay: Potentiation of BL/BLI; format: cell-based
How it was run: as §1

P. aeruginosa PAO1 [8] = assay: Checkerboard assay, antibiotic potentiation; format: cell-based; settings: PMBN (7 μM) vs 2c 8 μg/mL (2 μM)
How it was run: as §1

P. aeruginosa PAO1 [9] = assay: Outer membrane permeabilization assay; format: cell-based; settings: NPN 10 μM
How it was run: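 PAO1 suspension (OD600 0.4–0.6) was incubated with NPN (10 μM final) in 5 mM HEPES, 5 mM glucose and 5 μM CCCP for 30 min at room temperature in the dark. Test compound was then added at varying concentrations, and fluorescence (ex 350 / em 420 nm) was recorded every 30 s.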

[10] = ATM/AVI in the presence of 8 μg/mL compound 3 (3.5 μM) or PMBN (7 μM)
[11] = ATM/AVI with 8 μg/mL compound 3 (3.5 μM) or PMBN (7 μM)
[12] = CAZ/AVI in the presence of 8 μg/mL compound 3 (3.5 μM) or PMBN (7 μM)
[13] = CAZ/AVI with 8 μg/mL compound 3 (3.5 μM) or PMBN (7 μM)
[14] = CTZ/TAZ in the presence of 8 μg/mL compound 3 (3.5 μM) or PMBN (7 μM)
[15] = CTZ/TAZ with 8 μg/mL compound 3 (3.5 μM) or PMBN (7 μM)
[16] = IMI/REL in the presence of 8 μg/mL compound 3 (3.5 μM) or PMBN (7 μM)
[17] = IMI/REL with 8 μg/mL compound 3 (3.5 μM) or PMBN (7 μM)
[18] = MER/VAB in the presence of 8 μg/mL compound 3 (3.5 μM) or PMBN (7 μM)
[19] = MER/VAB with 8 μg/mL compound 3 (3.5 μM) or PMBN (7 μM)

Compound: CC(C)(O/N=C(\C(=O)N[C@@H]1C(=O)N2C(C(=O)[O-])=C(C[n+]3ccccc3)CS[C@H]12)c1csc(N)n1)C(=O)O [CAZ, ceftazidime]
MICBL (P. aeruginosa PA107092; CAZ alone): 128 µg/mL
MICBL (P. aeruginosa PA108590 [2]; CAZ alone): 64 µg/mL
MICBL (P. aeruginosa PA86052 [3]; CAZ alone): 64 µg/mL

Compound: Cn1c(N)c(NC(=O)NCCN)c[n+]1CC1=C(C(=O)O)N2C(=O)[C@@H](NC(=O)/C(=N\OC(C)(C)C(=O)[O-])c3nsc(N)n3)[C@H]2SC1 [CTZ, ceftolozane]
MICBL (P. aeruginosa PA107092; CTZ alone): 4 µg/mL
MICBL (P. aeruginosa PA108590 [2]; CTZ alone): 8 µg/mL and 4 µg/mL
MICBL (P. aeruginosa PA109084; CTZ alone): 8 µg/mL and 4 µg/mL
MICBL (P. aeruginosa PA88949; CTZ alone): 4 µg/mL
MICBL (P. aeruginosa PA86052 [3]; CTZ alone): 8 µg/mL and 4 µg/mL

Compound: C[C@@H](O)[C@H]1C(=O)N2C(C(=O)O)=C(SCCN=CN)C[C@H]12 [IMI, imipenem]
MICBL (P. aeruginosa PA107092; IMI alone): 32 µg/mL
MICBL (P. aeruginosa PA108590 [2]; IMI alone): 32 µg/mL
MICBL (P. aeruginosa PA109084; IMI alone): 16 µg/mL
MICBL (P. aeruginosa PA88949; IMI alone): 64 µg/mL
MICBL (P. aeruginosa PA86052 [3]; IMI alone): 64 µg/mL and 32 µg/mL

Compound: C[C@H]1[C@H](NC(=O)/C(=N\OC(C)(C)C(=O)O)c2csc(N)n2)C(=O)N1S(=O)(=O)O [ATM, aztreonam]
MICBL (P. aeruginosa PA108590 [2]; ATM alone): 32 µg/mL
MICBL (P. aeruginosa PA86052 [3]; ATM alone): 32 µg/mL

Continued, in another order:

MICRIF (P. aeruginosa PAO1 [1]; CAMHB): 32 µg/mL
MICRIF (P. aeruginosa PAO1 [1]; CAMHB with 20 mM Mg2+): 32 µg/mL
Compound: CO[C@H]1/C=C/O[C@@]2(C)Oc3c(C)c(O)c4c(O)c(c(/C=N/N5CCN(C)CC5)c(O)c4c3C2=O)NC(=O)/C(C)=C\C=C\[C@H](C)[C@H](O)[C@@H](C)[C@@H](O)[C@@H](C)[C@H](OC(C)=O)[C@@H]1C [RIF, rifampicin]

MICBL (P. aeruginosa PA107092; MER alone): 32 µg/mL and 64 µg/mL
MICBL (P. aeruginosa PA108590 [2]; MER alone): 4 µg/mL and 8 µg/mL
MICBL (P. aeruginosa PA109084; MER alone): 16 µg/mL
MICBL (P. aeruginosa PA88949; MER alone): 16 µg/mL and 32 µg/mL
MICBL (P. aeruginosa PA86052 [3]; MER alone): 16 µg/mL
Compound: C[C@@H](O)[C@H]1C(=O)N2C(C(=O)O)=C(S[C@@H]3CN[C@H](C(=O)N(C)C)C3)[C@H](C)[C@H]12 [MER, meropenem]

MIC (P. aeruginosa PAO1 [4]): 0.5 µg/mL (≈ 1.07 µM)
MIC (A. baumannii ATCC 17978): 0.5 µg/mL (≈ 1.07 µM)
MIC (E. coli ATCC 25922): 2 µg/mL (≈ 4.28 µM)
Compound: NC[C@H]1O[C@H](O[C@H]2[C@H](O)[C@@H](O[C@H]3O[C@H](CO)[C@@H](O)[C@H](N)[C@H]3O)[C@H](N)C[C@@H]2N)[C@H](N)C[C@@H]1O [TOB, tobramycin]
synergy with NOV, RIF, MIN, LEV, CAZ (P. aeruginosa PAO1 [5]): did not synergize

MICBL/BLI [MIC with 3 or PMBN] (P. aeruginosa PA86052 [6]; [10]): 0.0625 µg/mL
MICBL/BLI [MIC with 3 or PMBN] (P. aeruginosa PA86052 [6]; [12]): 0.25 µg/mL
MICBL/BLI [MIC with 3 or PMBN] (P. aeruginosa PA86052 [6]; [14]): 0.0625 µg/mL
MICBL/BLI [MIC with 3 or PMBN] (P. aeruginosa PA86052 [6]; [16]): 0.125 µg/mL
MICBL/BLI [MIC with 3 or PMBN] (P. aeruginosa PA86052 [6]; [18]): 0.0312 µg/mL
MICBL/BLI [MIC with 3 or PMBN] (P. aeruginosa PA108590 [7]; [10]): 2 µg/mL
MICBL/BLI [MIC with 3 or PMBN] (P. aeruginosa PA108590 [7]; [12]): 4 µg/mL
MICBL/BLI [MIC with 3 or PMBN] (P. aeruginosa PA108590 [7]; [14]): 2 µg/mL
MICBL/BLI [MIC with 3 or PMBN] (P. aeruginosa PA108590 [7]; [16]): 1 µg/mL
MICBL/BLI [MIC with 3 or PMBN] (P. aeruginosa PA108590 [7]; [18]): 4 [4] μg/mL
NPN fluorescence (OM permeabilization) (P. aeruginosa PAO1 [9]): increased fluorescence
Compound: polymyxin B nonapeptide [PMBN]
fold potentiation (P. aeruginosa PA86052 [6]; [11]): 1024 fold
fold potentiation (P. aeruginosa PA86052 [6]; [13]): 512 fold
fold potentiation (P. aeruginosa PA86052 [6]; [15]): 128 fold
fold potentiation (P. aeruginosa PA86052 [6]; [17]): 512 fold
fold potentiation (P. aeruginosa PA86052 [6]; [19]): 512 fold
fold potentiation (P. aeruginosa PA108590 [7]; [11]): 16 fold
fold potentiation (P. aeruginosa PA108590 [7]; [13]): 32 fold
fold potentiation (P. aeruginosa PA108590 [7]; [15]): 2 fold
fold potentiation (P. aeruginosa PA108590 [7]; [17]): 32 fold
fold potentiation (P. aeruginosa PA108590 [7]; [19]): 1 fold
MIN potentiation relative to trimer 2c (P. aeruginosa PAO1 [8]): 4 fold

Source: article PMC10433466 (ACS Omega, 2023)
